Laboratory results taken from ChEMBL document CHEMBL2375304, “Synthesis and anticancer activity of novel 2-pyridyl hexahyrocyclooctathieno[2,3-d]pyrimidine derivatives” (2013).

Legend:
Format in all cases: functional
[1] = system: HCT-15; experiment: Growth inhibition of human HCT15 cells at 10^-5 M after 48 hrs by Sulforhodamine B assay relative to control; settings: HCT-15, 48 h, read-out: GI
Method in brief: (§1)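 Single-dose screen at 10⁻⁵ M. Cells are preincubated 24 h at 37 °C in 5% CO2, then exposed to the compound, diluted from a DMSO stock into medium with gentamicin, for 48 h. Adherent cells are fixed with cold TCA (final 10%) and suspension cells with TCA (final 16%). Cells are stained with 0.4% SRB in 1% acetic acid and bound dye is read at 515 nm. Percent growth inhibition is taken against control wells and time-zero plates.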

[2] = Growth inhibition of human NCI-ADR-RES cells at 10^-5 M after 48 hrs by Sulforhodamine B assay relative to control; settings: read-out: GI
Method in brief: (§2)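 Single-dose primary screen at 10⁻⁵ M across 49 lines. Cells were plated 24 h beforehand, with a TCA-fixed time-zero plate, then exposed 48 h at 37 °C, 5% CO2. Cells were fixed with cold TCA, stained with SRB and read at 515 nm. Percent growth was calculated against time-zero and untreated-control absorbances.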

[3] = system: HCT-116; experiment: Growth inhibition of human HCT116 cells at 10^-5 M after 48 hrs by Sulforhodamine B assay relative to control; settings: HCT-116, 48 h, read-out: GI; method in brief: as §1
[4] = system: SK-OV-3; experiment: Growth inhibition of human SKOV3 cells at 10^-5 M after 48 hrs by Sulforhodamine B assay relative to control; settings: SK-OV-3, 48 h, read-out: GI; method in brief: as §2
[5] = system: OVCAR-3; experiment: Growth inhibition of human OVCAR3 cells at 10^-5 M after 48 hrs by Sulforhodamine B assay relative to control; settings: OVCAR-3, 48 h, read-out: GI; method in brief: as §2
[6] = system: DU-145; experiment: Growth inhibition of human DU145 cells at 10^-5 M after 48 hrs by Sulforhodamine B assay relative to control; settings: DU-145, 48 h, read-out: GI; method in brief: as §1
[7] = system: MDA-MB-435; experiment: Growth inhibition of human MDA-MB-435 cells at 10^-5 M after 48 hrs by Sulforhodamine B assay relative to control; settings: MDA-MB-435, 48 h, read-out: GI; method in brief: as §1
[8] = system: UO-31; experiment: Growth inhibition of human UO31 cells at 10^-5 M after 48 hrs by Sulforhodamine B assay relative to control; settings: UO-31, 48 h, read-out: GI
Method in brief: (§3)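 Single-dose stage: compound tested at 10⁻⁵ M in the 49-cell-line panel. Cells grew 24 h at 37 °C, 5% CO₂ before drug addition. Drug stock was in DMSO at 400-fold, diluted in medium with gentamicin. After 48 h exposure, adherent cells were fixed with cold TCA (10% final) and stained with 0.4% SRB in 1% acetic acid. Dye was solubilized in 10 mM Tris, read at 515 nm. Growth percentage was taken relative to untreated control and time-zero plates.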

[9] = system: T47D; experiment: Growth inhibition of human T47D cells at 10^-5 M after 48 hrs by Sulforhodamine B assay relative to control; settings: read-out: GI; method in brief: as §3
[10] = system: CAKI-1; experiment: Growth inhibition of human CAKI-1 cells at 10^-5 M after 48 hrs by Sulforhodamine B assay relative to control; settings: CAKI-1, 48 h, read-out: GI; method in brief: as §1
[11] = system: HL-60(TB); experiment: Growth inhibition of human HL-60(TB) cells at 10^-5 M after 48 hrs by Sulforhodamine B assay relative to control; settings: HL-60, 48 h, read-out: GI
Method in brief: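 First-stage single-dose screen at 10⁻⁵ M. Cells pre-incubated 24 h at 37 °C, 5% CO2, then exposed to drug for 48 h. Settled cells fixed with TCA (final 16%), SRB-stained and read at 515 nm. Percentage growth inhibition is derived from treated, untreated control and time-zero absorbances.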

[12] = system: HOP-92; experiment: Growth inhibition of human HOP92 cells after 48 hrs by Sulforhodamine B assay; settings: HOP-92, 48 h
Method in brief: (§4)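 Five-concentration SRB assay using 10-fold or ½-log serial dilutions from a DMSO stock. Exposure is 48 h at 37 °C in 5% CO2 after 24 h preincubation. TCA fixation is followed by SRB staining and a reading at 515 nm. Percentage growth is computed from time-zero, control and treated absorbances. GI50 is the concentration where [(Ti−Tz)/(C−Tz)]×100 = 50, read from the plot against log concentration.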

[13] = system: SK-MEL-2; experiment: Growth inhibition of human SK-MEL-2 cells after 48 hrs by Sulforhodamine B assay; settings: SK-MEL-2, 48 h
Method in brief: (§5)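 Cells were preincubated 24 h at 37 °C, 5% CO2, and a time-zero plate was TCA-fixed. Five concentrations were made by serial dilution from a DMSO stock (400-fold the top concentration) and incubated 48 h. Adherent cells were fixed with 10% final TCA and suspension cells with 16%. Plates were stained with 0.4% SRB and read at 515 nm. GI50 is the concentration giving 50% reduction in net protein increase versus control.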

[14] = system: MOLT-4; experiment: Growth inhibition of human MOLT4 cells after 48 hrs by Sulforhodamine B assay; settings: MOLT-4, 48 h; method in brief: as §5
[15] = system: UACC-62; experiment: Growth inhibition of human UACC62 cells after 48 hrs by Sulforhodamine B assay; settings: UACC-62, 48 h
Method in brief: (§6)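 Five-concentration stage in the […]-cell-line panel, using 10-fold or ½-log serial dilutions made from a DMSO stock (400-fold). Cells were preincubated 24 h at 37 °C, then drug-exposed 48 h. A time-zero plate was fixed with TCA at dosing, adherent cells were fixed with cold TCA (10% final), and protein was stained with SRB, absorbance 515 nm. GI50 was where [(Ti−Tz)/(C−Tz)]×100 = 50, from the percent growth vs log concentration plot, expressed as log10 GI50.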

[16] = system: TK-10; experiment: Growth inhibition of human TK10 cells after 48 hrs by Sulforhodamine B assay; settings: TK-10, 48 h; method in brief: as §6
[17] = system: DU-145; experiment: Growth inhibition of human DU145 cells after 48 hrs by Sulforhodamine B assay; settings: DU-145, 48 h; method in brief: as §4
[18] = system: NCI-H23; experiment: Growth inhibition of human NCI-H23 cells after 48 hrs by Sulforhodamine B assay; settings: NCI-H23, 48 h; method in brief: as §5
[19] = system: NCI-H322M; experiment: Growth inhibition of human NCI-H322M cells after 48 hrs by Sulforhodamine B assay; method in brief: as §5
[20] = system: SK-MEL-28; experiment: Growth inhibition of human SK-MEL-28 cells after 48 hrs by Sulforhodamine B assay; settings: SK-MEL-28, 48 h; method in brief: as §5
[21] = system: ACHN; experiment: Growth inhibition of human ACHN cells after 48 hrs by Sulforhodamine B assay; method in brief: as §4
[22] = system: HOP-62; experiment: Growth inhibition of human HOP62 cells after 48 hrs by Sulforhodamine B assay; settings: HOP-62, 48 h; method in brief: as §4
[23] = system: OVCAR-8; experiment: Growth inhibition of human OVCAR8 cells after 48 hrs by Sulforhodamine B assay; settings: OVCAR-8, 48 h; method in brief: as §5
[24] = system: SK-MEL-5; experiment: Growth inhibition of human SK-MEL-5 cells after 48 hrs by Sulforhodamine B assay; settings: SK-MEL-5, 48 h; method in brief: as §5
[25] = system: A498; experiment: Growth inhibition of human A498 cells after 48 hrs by Sulforhodamine B assay; settings: A498, 48 h; method in brief: as §4
[26] = system: SNB-75; experiment: Growth inhibition of human SNB75 cells after 48 hrs by Sulforhodamine B assay; settings: SNB-75, 48 h; method in brief: as §5

SMILES	inhibition of growth at 10 µM [1]	inhibition of growth at 10 µM [2]	inhibition of growth at 10 µM [3]	inhibition of growth at 10 µM [4]	inhibition of growth at 10 µM [5]	inhibition of growth at 10 µM [6]	inhibition of growth at 10 µM [7]	inhibition of growth at 10 µM [8]	inhibition of growth at 10 µM [9]	inhibition of growth at 10 µM [10]	inhibition of growth at 10 µM [11]	other results
Clc1nc(-c2ccncc2)nc2sc3c(c12)CCCCCC3	0.89%	-6.46%	2.69%	-7.46%	-5.97%	8.02%	3.14%	13.9%	6.79%	-4.99%	3.12%	
Clc1nc(-c2ccccn2)nc2sc3c(c12)CCCCCC3	15.8%	10.7%	15.5%	-5.16%	-7.89%	77.5%	8.64%	83.6%	57.8%	165%	3.98%	
NNc1nc(-c2ccncc2)nc2sc3c(c12)CCCCCC3	7.32%	2.44%	4.13%	9.44%	-0.84%	-30.4%	1.01%	20.4%	0.16%	7.27%	16.4%	
c1ccc(-c2nc(N3CCOCC3)c3c4c(sc3n2)CCCCCC4)nc1												GI50 [12]: 0.617 µM; GI50 [13]: 7.94 µM; GI50 [14]: 3.8 µM; GI50 [15]: 3.47 µM; GI50 [16]: 9.33 µM; GI50 [17]: 6.92 µM; GI50 [18]: 6.03 µM; GI50 [19]: 5.5 µM; GI50 [20]: 11 µM; GI50 [21]: 4.47 µM; GI50 [22]: 9.55 µM; GI50 [23]: 5.13 µM; GI50 [24]: 2 µM; GI50 [25]: 1.66 µM; GI50 [26]: 7.08 µM
CN1CCN(c2nc(-c3ccncc3)nc3sc4c(c23)CCCCCC4)CC1												GI50 [12]: 0.661 µM; GI50 [13]: 14.5 µM; GI50 [14]: 3.8 µM; GI50 [15]: 11 µM; GI50 [16]: 6.76 µM; GI50 [17]: 12.6 µM; GI50 [18]: 11.5 µM; GI50 [19]: 13.2 µM; GI50 [20]: 12.6 µM; GI50 [21]: 7.94 µM; GI50 [22]: 6.46 µM; GI50 [23]: 12.3 µM; GI50 [24]: 7.94 µM; GI50 [25]: 1.05 µM; GI50 [26]: 1.38 µM
CN1CCN(c2nc(-c3ccccn3)nc3sc4c(c23)CCCCCC4)CC1	2.35%	22.7%	14.1%	-3.22%	-5.6%	-11.6%	4.89%	32.8%	24.9%	20%	4.37%	
COc1ccc(N2CCN(c3nc(-c4ccncc4)nc4sc5c(c34)CCCCCC5)CC2)cc1	17.7%	9.28%	23.3%	0.84%	9.75%	2.73%	4.86%	11.1%	27%	28.8%	15.2%	
c1ccc(N2CCN(c3nc(-c4ccncc4)nc4sc5c(c34)CCCCCC5)CC2)cc1	2.1%	5.34%	-3.45%	1.97%	7.59%	-4.95%	2.52%	16.1%	11.7%	8.66%	2.53%	
c1ccc(N2CCN(c3nc(-c4ccccn4)nc4sc5c(c34)CCCCCC5)CC2)cc1	41.4%	57.5%	80.5%	12.6%	27%	21.1%	34.2%	55.8%	57.6%	45.9%		
c1cc(-c2nc(N3CCOCC3)c3c4c(sc3n2)CCCCCC4)ccn1	20.8%	18.7%	23.2%	0.61%	15.4%	1.4%	0.03%	38.7%	19.2%	15.8%	24.6%	
